Active and inactive are the calls of the source. The rule behind the calls is not given here.
How the values were obtained:
Influenza A virus [1] = experiment: Antiviral activity against Influenza A virus (A/Puerto Rico/8/34(H1N1)) infected in dog MDCK cells assessed as reduction in virus-induced cytopathogenicity incubated for 48 hrs by microscopic analysis; type: functional, organism-based; conditions: A/Puerto Rico/8/1934(H1N1)
MDCK [2] = experiment: Downregulation of NOX1 in dog MDCK cells infected with Influenza A virus (A/Puerto Rico/8/34(H1N1)) at 40 uM incubated for 24 hrs by qRT-PCR analysis; type: functional, cell-based; conditions: Canis lupus familiaris
Summary of the method: (§1)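 Virus-infected MDCK cells were treated with compound for 24 h. Expression of each gene was then measured by qRT-PCR using gene-specific primers, against an untreated control group.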

MDCK [3] = experiment: Upregulation of IFN-beta in dog MDCK cells infected with Influenza A virus (A/Puerto Rico/8/34(H1N1)) at 40 uM incubated for 24 hrs by qRT-PCR analysis; type: functional, cell-based; conditions: Canis lupus familiaris; summary of the method: as §1
MDCK [4] = experiment: Upregulation of MxA in dog MDCK cells infected with Influenza A virus (A/Puerto Rico/8/34(H1N1)) at 40 uM incubated for 24 hrs by qRT-PCR analysis; type: functional, cell-based; conditions: Canis lupus familiaris; summary of the method: as §1
[5] = Selectivity index, ratio of CC50 for dog MDCK cells to IC50 for antiviral activity against Influenza A virus (A/Puerto Rico/8/34(H1N1)); type: toxicity; conditions: read-out: Ratio CC50/IC50
Summary of the method: (§2)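 SI = CC50/IC50, both from MTT read-outs in MDCK cells in triplicate. Cytotoxicity: 2 × 10⁴ cells/well, overnight at 37 °C with 5% CO2, then compound at 1.56–400 µM for 48 h, MTT 4 h, DMSO, A570. Antiviral: cells infected 1 h, washed, then cultured 48 h in DMEM with TPCK and two-fold serial compound dilutions.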

H3N2 subtype = experiment: Antiviral activity against Influenza A virus (A/Aichi/2/1968(H3N2)) infected in dog MDCK cells assessed as reduction in virus-induced cytopathogenicity incubated for 48 hrs by microscopic analysis; type: functional, cell-based
Influenza A virus [6] = experiment: Antiviral activity against Influenza A virus (A/Puerto Rico/8/34(H1N1)) infected in human A549 cells assessed as reduction in viral replication by measuring HA mRNA expression at 5 to 40 uM incubated for 24 hrs by qRT-PCR analysis; type: functional, organism-based; conditions: A/Puerto Rico/8/1934(H1N1), dose 5-40 µM
Influenza A virus [7] = experiment: Antiviral activity against Influenza A virus (A/Puerto Rico/8/34(H1N1)) infected in dog MDCK cells assessed as reduction in viral replication by measuring NP level incubated for 24 hrs by immunofluorescence staining based Ti-Eclipse inverted fluorescence microscopic analysis; type: functional, organism-based; conditions: A/Puerto Rico/8/1934(H1N1), dose 5-40 µM
Summary of the method: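 MDCK cells were infected with PR8 at 100TCID₅₀ and treated with varied compound concentrations. At 24 h p.i. they were washed with cold PBS, fixed in 4% paraformaldehyde for 10 min and blocked in 3% BSA for 1 h at room temperature. Staining used anti-NP (1:250) overnight at 4 °C, then a FITC secondary for 1 h, with DAPI nuclear counterstain; cells were imaged by fluorescence microscopy.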

Influenza A virus [8] = experiment: Antiviral activity against Influenza A virus (A/Puerto Rico/8/34(H1N1)) infected in dog MDCK cells assessed as reduction in viral replication by measuring NP expression at 40 uM measured upto 10 hrs by Western blot analysis; type: functional, organism-based; conditions: A/Puerto Rico/8/1934(H1N1), time hrs <=10
Summary of the method: (§3)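 Time-of-addition assay with PR8. After unabsorbed virus was removed, cells received compound during the intervals 0–2, 2–5, 5–8, 8–10 or 0–10 h, covering one replication cycle. At 10 h p.i., viral NP protein was read by western blot and viral mRNA by qRT-PCR. Three independent experiments, mean SD.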

Influenza A virus [9] = experiment: Antiviral activity against Influenza A virus (A/Fort Monmouth/1/1947(H1N1)) infected in dog MDCK cells assessed as reduction in virus-induced cytopathogenicity incubated for 48 hrs by microscopic analysis; type: functional, organism-based
Influenza A virus [10] = experiment: Antiviral activity against Influenza A virus (A/Puerto Rico/8/34(H1N1)) infected in dog MDCK cells assessed as reduction in plaque formation incubated for 48 hrs by crystal violet staining based assay; type: functional, organism-based; conditions: A/Puerto Rico/8/1934(H1N1), dose 5-40 µM
Summary of the method: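 Plaque reduction assay in PR8-infected MDCK cells across a range of compound doses. Cells were fixed with 4% paraformaldehyde and stained with crystal violet. Inhibition was scored by counting plaques.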

[11] = Cytotoxicity against dog MDCK cells assessed as reduction in cell viability incubated for 48 hrs by MTT assay; type: cell-based, Canis lupus familiaris
Summary of the method: (§4)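 MDCK or A549 cells were seeded at 2 × 10⁴ per well and incubated overnight at 37 °C, 5% CO₂. Compound (1.56 to 400) was added for 48 h, followed by MTT for 4 h at 37 °C and DMSO to dissolve the formazan. Absorbance was read at 570 nm and CC₅₀ calculated.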

Influenza A virus [12] = experiment: Antiviral activity against Influenza A virus (A/Puerto Rico/8/34(H1N1)) infected in human A549 cells assessed as reduction in viral replication by measuring NP expression at 40 uM measured upto 10 hrs by qRT-PCR analysis; type: functional, organism-based; conditions: A/Puerto Rico/8/1934(H1N1), time hrs <=10; summary of the method: as §3
Influenza A virus [13] = experiment: Antiviral activity against Influenza A virus (A/Puerto Rico/8/34(H1N1)) infected in dog MDCK cells assessed as reduction in viral replication at 40 uM measured upto 10 hrs; type: functional, organism-based; conditions: A/Puerto Rico/8/1934(H1N1), time hrs <=10; summary of the method: as §3
[14] = Selectivity index, ratio of CC50 for dog MDCK cells to IC50 for antiviral activity against Influenza A virus 690 (H3); type: toxicity; conditions: read-out: Ratio CC50/IC50; summary of the method: as §2
Influenza A virus [15] = experiment: Antiviral activity against Influenza A virus 690 (H3) infected in dog MDCK cells assessed as reduction in virus-induced cytopathogenicity incubated for 48 hrs by microscopic analysis; type: functional, organism-based
[16] = Cytotoxicity against human A549 cells assessed as reduction in cell viability incubated for 48 hrs by MTT assay; type: cell-based; summary of the method: as §4
[17] = Selectivity index, ratio of CC50 for dog MDCK cells to IC50 for antiviral activity against Influenza A virus (A/Fort Monmouth/1/1947(H1N1)); type: toxicity; conditions: read-out: Ratio CC50/IC50; summary of the method: as §2
[18] = Selectivity index, ratio of CC50 for dog MDCK cells to IC50 for antiviral activity against Influenza A virus (A/Aichi/2/1968(H3N2)); type: toxicity; conditions: read-out: Ratio CC50/IC50; summary of the method: as §2
Influenza A virus [19] = experiment: Antiviral activity against Influenza A virus (A/Puerto Rico/8/34(H1N1)) infected in dog MDCK cells assessed as reduction in viral replication by measuring NP level incubated for 24 hrs by Western blot analysis; type: functional, organism-based; conditions: A/Puerto Rico/8/1934(H1N1), dose 5-40 µM
Summary of the method: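 Two-fold serial compound dilutions were added to PR8-infected MDCK cells after virus adsorption, and cells were harvested at 24 h p.i. Equal lysate protein was run on 10% SDS-PAGE and transferred to PVDF. Blots were probed with anti-NP (1:2000) and β-actin as loading control, then an HRP secondary, with chemiluminescent detection.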

Influenza A virus [20] = experiment: Antiviral activity against Influenza A virus (A/Puerto Rico/8/34(H1N1)) infected in dog MDCK cells assessed as reduction in viral replication by measuring HA mRNA expression measured upto 72 hrs by qRT-PCR analysis; type: functional, organism-based; conditions: A/Puerto Rico/8/1934(H1N1), time hrs <=72
Summary of the method: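 Viral HA mRNA was measured by qRT-PCR in IAV-infected MDCK cells treated with serially diluted compound, at 24, 48 and 72 h p.i. Ribavirin served as positive control; data are mean SD.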

## CCOC(=O)C1=C(Nc2ccc(C(F)(F)F)cc2)C(=O)N(c2ccc(C(F)(F)F)cc2)C1c1ccc(F)cc1 (stereo not given)
Influenza A virus [1]
  IC50: 7.63 µM

## CCOC(=O)C1=C(Nc2cccc(Cl)c2)C(=O)N(c2cccc(Cl)c2)C1c1ccccc1 (stereo not given)
Influenza A virus [1]
  IC50: 6.91 µM

## CCOC(=O)C1=C(Nc2ccc(C(C)(C)C)cc2)C(=O)N(c2ccc(C(C)(C)C)cc2)C1c1ccccc1 (stereo not given)
Influenza A virus [1]
  IC50: > 400 µM

## COC(=O)C1=C(Nc2cccc(C(F)(F)F)c2)C(=O)N(c2cccc(C(F)(F)F)c2)C1c1ccccc1 (stereo not given)
Influenza A virus [1]
  IC50: 16.1 µM

## CCOC(=O)C1=C(Nc2ccc(C(F)(F)F)cc2)C(=O)N(c2ccc(C(F)(F)F)cc2)C1c1ccc(Br)cc1 (stereo not given)
Influenza A virus [1]
  IC50: > 400 µM

## CCOC(=O)C1=C(Nc2ccc(Br)cc2)C(=O)N(c2ccc(Br)cc2)C1c1ccccc1 (stereo not given)
Influenza A virus [1]
  IC50: > 400 µM

## CCOC(=O)C1=C(Nc2ccc(C(F)(F)F)cc2)C(=O)N(c2ccc(C(F)(F)F)cc2)C1c1ccc(Br)s1 (stereo not given)
Influenza A virus [1]
  IC50: > 400 µM

## CCOC(=O)C1=C(NC2CCCCC2)C(=O)N(C2CCCCC2)C1c1ccccc1 (stereo not given)
Influenza A virus [1]
  IC50: > 400 µM

## CCOC(=O)C1=C(Nc2ccc(C(F)(F)F)cc2)C(=O)N(c2ccc(C(F)(F)F)cc2)C1c1cccc([N+](=O)[O-])c1 (stereo not given)
Influenza A virus [1]
  IC50: > 400 µM

## CCOC(=O)C1=C(Nc2ccc(C(F)(F)F)cc2)C(=O)N(c2ccc(C(F)(F)F)cc2)C1c1cccc(OC)c1 (stereo not given)
Influenza A virus [1]
  IC50: 9.23 µM

## CCOC(=O)C1=C(Nc2ccc(C(C)C)cc2)C(=O)N(c2ccc(C(C)C)cc2)C1c1ccccc1 (stereo not given)
Influenza A virus [1]
  IC50: > 400 µM

## CCOC(=O)C1=C(Nc2ccc(C(F)(F)F)cc2)C(=O)N(c2ccc(C(F)(F)F)cc2)C1c1ccccc1 (stereo not given)
MDCK [2]
  Activity: Active
MDCK [3]
  Activity: Active
MDCK [4]
  Activity: Active
[5]
  selectivity ratio: > 129
H3N2 subtype
  IC50: 5.26 µM
Influenza A virus [6]
  Activity: Active
Influenza A virus [7]
  Activity: Dose-dependent effect
Influenza A virus [8]
  Activity: Active
Influenza A virus [9]
  IC50: 3.58 µM
Influenza A virus [10]
  Activity: Dose-dependent effect
Influenza A virus [1]
  IC50: 3.11 µM
[11]
  CC50 at 48 h: > 400 µM
Influenza A virus [12]
  Activity: Active
Influenza A virus [13]
  Activity: Active
[14]
  selectivity ratio: > 56.1
Influenza A virus [15]
  IC50: 7.13 µM
[16]
  CC50 at 48 h: > 400 µM
[17]
  selectivity ratio: > 112
[18]
  selectivity ratio: > 76
Influenza A virus [19]
  Activity: Dose-dependent effect
Influenza A virus [20]
  Activity: Active

## CCOC(=O)C1=C(Nc2ccc(OC)cc2)C(=O)N(c2ccc(OC)cc2)C1c1ccccc1 (stereo not given)
Influenza A virus [1]
  IC50: > 400 µM

## CCOC(=O)C1=C(Nc2ccc(C(F)(F)F)cc2)C(=O)N(c2ccc(C(F)(F)F)cc2)C1c1cccc(C(F)(F)F)c1 (stereo not given)
Influenza A virus [1]
  IC50: 11.8 µM

## CCOC(=O)C1=C(Nc2ccc(C(F)(F)F)cc2)C(=O)N(c2ccc(C(F)(F)F)cc2)C1c1ccc(C#N)cc1 (stereo not given)
Influenza A virus [1]
  IC50: > 400 µM

## CCOC(=O)C1=C(Nc2ccc(C(F)(F)F)cc2)C(=O)N(c2ccc(C(F)(F)F)cc2)C1c1cccc2ccccc12 (stereo not given)
Influenza A virus [1]
  IC50: 11.8 µM

## CCOC(=O)C1=C(Nc2ccc(C(F)(F)F)cc2)C(=O)N(c2ccc(C(F)(F)F)cc2)C1c1ccc(C(C)(C)C)cc1 (stereo not given)
Influenza A virus [1]
  IC50: > 400 µM

## CCOC(=O)C1=C(Nc2ccc(C(F)(F)F)cc2)C(=O)N(c2ccc(C(F)(F)F)cc2)C1c1ccc(C(F)(F)F)cc1 (stereo not given)
Influenza A virus [1]
  IC50: 67.2 µM

## CCOC(=O)C1=C(Nc2ccc(C(F)(F)F)cc2)C(=O)N(c2ccc(C(F)(F)F)cc2)C1c1ccc(C)cc1 (stereo not given)
Influenza A virus [1]
  IC50: 68.5 µM

## CCOC(=O)C1=C(Nc2cccc(C(F)(F)F)c2)C(=O)N(c2cccc(C(F)(F)F)c2)C1c1ccccc1 (stereo not given)
Influenza A virus [1]
  IC50: 30.9 µM

## CCOC(=O)C1=C(Nc2ccc(C(F)(F)F)cc2)C(=O)N(c2ccc(C(F)(F)F)cc2)C1
Influenza A virus [1]
  IC50: 222 µM

## NC(=O)c1ncn([C@@H]2O[C@H](CO)[C@@H](O)[C@H]2O)n1 [RIBAVIRIN]
Influenza A virus [1]
  IC50: 2.84 µM

## COC(=O)C1=C(Nc2ccc(C(F)(F)F)cc2)C(=O)N(c2ccc(C(F)(F)F)cc2)C1c1ccccc1 (stereo not given)
Influenza A virus [1]
  IC50: 11.9 µM

## CCOC(=O)C1=C(Nc2ccccc2)C(=O)N(c2ccccc2)C1c1ccccc1 (stereo not given)
Influenza A virus [1]
  IC50: > 400 µM

## CCOC(=O)C1=C(Nc2ccc(C(F)(F)F)cc2)C(=O)N(c2ccc(C(F)(F)F)cc2)C1c1ccc(OC(F)(F)F)cc1 (stereo not given)
Influenza A virus [1]
  IC50: 128 µM

## CCOC(=O)C1=C(Nc2ccc(C)cc2)C(=O)N(c2ccc(C)cc2)C1c1ccccc1 (stereo not given)
Influenza A virus [1]
  IC50: 19 µM

## CCOC(=O)C1=C(Nc2ccc(Cl)cc2)C(=O)N(c2ccc(Cl)cc2)C1c1ccccc1 (stereo not given)
Influenza A virus [1]
  IC50: > 400 µM

## CCOC(=O)C1=C(Nc2ccc(C(F)(F)F)cc2)C(=O)N(c2ccc(C(F)(F)F)cc2)C1c1ccc(Cl)cc1 (stereo not given)
Influenza A virus [1]
  IC50: > 400 µM

## CCOC(=O)C1=C(Nc2ccc(C(F)(F)F)cc2)C(=O)N(c2ccc(C(F)(F)F)cc2)C1c1ccc([N+](=O)[O-])cc1 (stereo not given)
Influenza A virus [1]
  IC50: > 400 µM

## CCOC(=O)C1=C(Nc2ccc(Oc3ccccc3)cc2)C(=O)N(c2ccc(Oc3ccccc3)cc2)C1c1ccccc1 (stereo not given)
Influenza A virus [1]
  IC50: > 400 µM

Reference: ChEMBL document CHEMBL4765325, “Discovery of dihydropyrrolidones as novel inhibitors against influenza A virus” (Eur J Med Chem, 2020)
